Where no end group is shown, it is not given here. [ ]: non-standard residue; d: D form. sY = N[C@@H](Cc1ccc(OS(=O)(=O)O)cc1)C(=O)O
How the values were obtained:
[1] = system: HIV-1 BaL; experiment: Acute HIV-1 infection assay in primary human CD4+ T cells; type: cell-based; conditions: dose-response; for inhibition of HIV-1 BaL infection: cell-free acute infection of primary human CD4+ T cells
Summary of the method: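 Peptides were stocked at 10 mg/mL in NH4OH and stored frozen. Cell-free infection of primary human CD4+ T cells used CCR5-tropic HIV-1 BaL. Test peptides were titrated for dose-response, and non-sulfated homologous peptides and a scrambled sulfated control peptide were run in parallel. Cell viability was assessed in a separate assay.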

[2] = system: binding of BG505 SOSIP.664 trimer to human CCR5; type: cell-based, HIV-1; conditions: Cf2Th/syn-CCR5 canine thymocytes, flow cytometry, dose-response
Summary of the method: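 Cf2Th/syn-CCR5 cells were harvested at ~80% confluency with enzyme-free dissociation buffer. His-tagged BG505 SOSIP.664 trimer was preincubated with 2-domain sCD4 for 1 h at 4 °C, treated with test compound across a dose range, then bound to cells for 1 h at 4 °C. After washes, bound trimer was detected with PE anti-His antibody (1 h, 4 °C). Cells were fixed in 2% PFA and analysed by flow cytometry. Anti-CCR5 mAb 2D6 confirmed specificity.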

[3] = system: soluble, stabilized gp140 trimer (BG505-SOSIP.664); experiment: SPR of soluble gp140 trimer binding to immobilized V2 peptide; parameters: species or system HIV-1; conditions: SOSIP trimer 12.5-200 nM, absence of the CD4 mimic
Summary of the method: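 The sulfated V2 test peptide was immobilized on a CM5 surface. Unliganded BG505 SOSIP.664 trimer (12.5–200 nM; produced in 293FS cells, lectin-affinity and size-exclusion purified) was injected for 2 min at 25 μL/min in HBS with 3 mM EDTA and 0.005% Tween-20, followed by 2 min dissociation. Regeneration used a brief 4.5 M MgCl2 pulse.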

[4] = system: recombinant gp120 (strain BaL); experiment: SPR of monomeric gp120 binding to immobilized V2 peptide; parameters: species or system HIV-1; conditions: peptide immobilized on CM5, gp120 BaL pre-complexed with CD4-M48U
Summary of the method: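 The sulfated V2 test peptide was immobilized on a CM5 chip. Recombinant monomeric gp120 BaL (25–400 nM) was preincubated with a 2-fold molar excess of CD4-M48U […]. It was injected for 2 min at 25 μL/min in HBS with 3 mM EDTA and 0.005% Tween-20, followed by 2 min dissociation. Surfaces were regenerated with 4.5 M MgCl2.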

[5] = system: sCD4:gp120 complex (gp120 BaL); experiment: NMR trNOESY interaction and competition with gp120/sCD4; type: binding, HIV-1; conditions: 2D NOESY, 0.8 mM peptide
Summary of the method: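 The tyrosine-sulfated V2 peptide was 15N-labelled at Ala/Ile/Leu/Phe/Val, at 800 μM (0.8 mM). It was incubated 1 h on ice with 20 μM sCD4, 20 μM recombinant gp120 BaL, or both. Samples were exchanged into 20 mM sodium phosphate pH 6.8, 50 mM NaCl, 0.02% azide, 10% D2O. NOESY was run at 30 °C, 600 MHz, with mixing times 100/250/400 ms. For competition, 0.4 mM peptide was used with 0, 0.8 or 1.6 mM unlabelled sulfated CCR5 N-terminal peptide.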

[6] = system: panel of 12 HIV-1 strains; experiment: Infection of CD4+ T cells by a panel of 12 HIV-1 strains; type: cell-based; conditions: 50 μM
Summary of the method: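 Cell-free infection of purified primary human CD4+ T cells, with each test compound at 50 μM. The panel had eight minimally passaged primary isolates (92US714, 92HT599, 07USLR, 07USPC, 07USSG, subtype B; 97ZA009, 98IN017, subtype C; 93BR019, subtype F) and four laboratory-expanded subtype B strains (BaL, JR-FL, ADA, IIIB). Both CCR5-tropic and CXCR4-using phenotypes were included.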

Tys177: pV2α version bearing a single sulfated tyrosine at position 177 (KVQKEYALF[sY]ELDIVPID)
inhibition of HIV-1 BaL infection [1]: exhibited antiviral activity | relative potency in inhibition of HIV-1 BaL infection ([1]; primary CD4+ T cells, singly vs doubly sulfated peptides): more potent than Tys173

DPVLEF[sY]KID[sY]IELAVQK [pSCR-Tys, reference compound]
inhibition of HIV-1 BaL infection [1]: did not show significant inhibitory activity | inhibition of binding of sCD4-activated BG505 SOSIP.664 trimer to CCR5 [2]: limited effects

KVQKE[sY]ALF[sY]ELDIVPID [pV2α-Tys]
binding of soluble gp140 trimer to immobilized peptide [3]: unable to bind | ka [4]: 48300 M⁻¹ s⁻¹ | trNOE signals (binding) with sCD4:gp120 complex ([5]; 20 μM sCD4:gp120, 30 °C): appearance of numerous NOE crosspeaks | trNOE signals (binding) with gp120 alone ([5]; gp120 alone): small number of weak trNOE crosspeaks | trNOE signals (binding) with sCD4 alone ([5]; sCD4 alone): no pV2α-Tys trNOEs signals were observed | inhibition of HIV-1 BaL infection [1]: potently inhibited infection | inhibition of binding of sCD4-activated BG505 SOSIP.664 trimer to CCR5 [2]: reduced CCR5 binding of the trimer in a dose-dependent fashion

KKQKVHALF[sY]KLDIVPIK [pV2αΕ-Tys]
relative potency over the strain panel ([6]; compared to pV2α-Tys): generally lower potency compared to pV2α-Tys | number of resistant HIV-1 strains of 12 ([6]; purified CD4+ T cells): 3

Tys173: pV2α version bearing a single sulfated tyrosine at position 173 (KVQKE[sY]ALFYELDIVPID)
inhibition of HIV-1 BaL infection [1]: exhibited antiviral activity

MDYQVSSPI[sY]DIN[sY]YTSEPSQK [pCCR5-Tys, reference compound]
activity against CCR5-tropic isolates ([6]; purified CD4+ T cells): restricted activity against CCR5-tropic isolates | activity against CXCR4-using (R5X4 and X4) isolates ([6]; purified CD4+ T cells): inactive | inhibition of HIV-1 BaL infection [1]: dose-dependent HIV-1 inhibition | inhibition of binding of sCD4-activated BG505 SOSIP.664 trimer to CCR5 [2]: Dose-dependent inhibitory effect

— paper PMC5006643 (EBioMedicine, 2016)
